Assay results from PubChem BioAssay AID463111 (Johns Hopkins Ion Channel Center, 2010).
Hit rate of the full screen: of about 310,000 compounds, about 2,800 (0.9%) were called active.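 How the source made its calls: active means B-score of the integrated calcium signal more than 4 SD below the library mean, with starting fluorescence not abnormally high; inactive means the rest.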 Only a selection was taken, and actives are over-represented in it overall.

Experiment: RGS4 potentiators or activators, primary screen, cell-based, HEK293 M3R inducible RGS4, calcium flux (AID 463111);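 on B-score: negative B-score means reduced calcium response which marks RGS4 activation or potentiation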
Conditions: HEK293 M3R/inducible RGS4, carbachol calcium flux Fluo4, at 10 µM; stronger effect = lower value
Outline: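 Material: M3R-expressing HEK293 line, RGS4 induced by doxycycline | Schedule: Overnight RGS4 induction, 30 min dye load 37 °C, 20 min compound RT | Measured by: Fluo4 fluorescence kinetic imaging of calcium | Read-out: Integrated calcium ratio converted to B score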

B-score, active:
COc1ccc(C(=O)Nc2nc(-c3ccc(S(=O)(=O)N4CCOCC4)cc3)cs2)cc1 -7.75
COc1ccc(OCc2cc(C(=O)N3CCCC3)no2)c2ccccc12 -7
Cc1cc(C)cc(OCC(=O)O/N=C(\N)Cc2ccc([N+](=O)[O-])cc2)c1 -7.82
Cc1ccccc1C(OCCN(C)C)C1CCCCC1 (centres undefined) -8.62
CCOC(=O)C1=C(NC(=S)NC(=O)c2ccccc2)c2ccccc2CC1(C)C -9.14
Cc1cc(C)c2nc3nc(C)cc(C)c3c(N)c2c1 -7.22
COc1cccc(/C=N/Nc2cc(C)nc(-c3ccccc3O)n2)c1O -11.4
Cc1cc2oc(=O)cc(CN(C)Cc3ccc(OC(F)F)cc3)c2cc1Cl -7.56
Cc1ccc(OS(=O)(=O)c2ccc(-c3csc(C)n3)s2)c(C)c1 -9.64
COc1ccc(/C=C(\C#N)c2c[nH]c3ccccc23)cc1 -9.16
CCC1CCCCN1CCCNC(=O)c1cc2c(Cl)nc3ccccc3c2s1 (centres undefined) -8.65
CCc1ccccc1NC(=O)[C@@H]1CCC(=O)N1C1OC(=O)c2c1ccc(OC)c2OC (some centres undefined) -8.3
FC(F)(F)c1cccc(-c2nc(COc3ccc(Cl)cc3Cl)no2)c1 -7.64
CN(C)CCOc1ccc(Cl)cc1C(C)(C)C -7.65
COc1ccc(-c2csc3ncnc(N4CCN(S(=O)(=O)c5cccc(F)c5)CC4)c23)cc1 -7.35
COc1ccc(CN(C)C(=O)c2cc(-c3ccc(C)cc3C)nc3ccccc23)c(OC)c1OC -11.6
CCCCCCCCCCCCN1C(=O)CSC1c1cccnc1 (centres undefined) -10
Cc1cccc2c1-c1sc(C(=O)NCCCN3CCc4ccccc4C3)cc1CO2 -7.27

B-score, inactive:
N/C(=N\OC(=O)Cc1ccc([N+](=O)[O-])cc1)c1ccccn1
Cn1nnnc1SCC(=O)N1CCN(C(c2ccccc2)c2ccccc2)CC1
O=C(NCCCCc1ccccc1)C1CC(c2ccc([N+](=O)[O-])cc2)=NO1 (centres undefined)
Cc1nn(Cc2ccc(C(=O)N3N=C(C(F)F)CC3(O)C(F)F)cc2)c(C)c1[N+](=O)[O-] (centres undefined)
Cc1ccc(Cl)c(OCC(=O)NN2CCN(C)CC2)c1
COc1ccc(Nc2nc(-c3cccnc3)nc3ccccc23)cn1
COc1ccc(Cl)cc1NS(=O)(=O)c1cccc(C(=O)NCC2CCCO2)c1 (centres undefined)
COC(=O)c1ccccc1NC(=O)Cn1nc(C(F)(F)F)c2c1CCC2
CC(C)C(c1nnnn1C1CCCCC1)N1CCN(C(=O)c2ccco2)CC1 (centres undefined)
CC(=O)C1C(c2cccc(Oc3ccccc3)c2)NC(=O)NC1(O)C(F)(F)F (centres undefined)
COc1cccc(OC)c1C(=O)OCC(=O)/C(C#N)=C(\C)N
COc1cc(NC(=S)NCCSc2ccc(C)cc2)cc(OC)c1
CC(=O)N1CCN(S(=O)(=O)c2c(F)cc(F)c(Cl)c2F)CC1
Clc1ccc(-c2ncc3ccccn23)c(Cl)c1
COc1ccc(CN2CC[C@H]3C=CC[C@@H](C(=O)N4CCOCC4)[C@H]3C2=O)cc1OC
CCc1ccc(N2CC(O)=C(c3nc4ccccc4c(=O)[nH]3)C2=N)cc1
Cn1c(N)c(C(=O)COC(=O)c2cnc(Cl)c(Cl)c2)c(=O)n(C)c1=O
O=C(N/N=C/c1ccsc1)c1cc(O)cc(O)c1
O=C(NCc1ccccc1)[C@H]1C[C@@H]1[C@H](NP(=O)(c1ccccc1)c1ccccc1)c1ccccc1
COc1ccccc1NC(=O)CCCc1c[nH]c2ccccc12
Cc1ccc(NC(=O)COc2ccc(/C=C3/NC(=O)NC3=O)cc2)cc1
CCCCCCOc1ccc(OC(=O)c2cccnc2)cc1
O=C(CN1C(=O)c2cccnc2Oc2ccc(Cl)cc21)NCCc1ccccc1
COc1ccc(CCN(C)C(=O)C2CCCN(Cc3ccc(OC)c(OC)c3)C2)cc1OC (centres undefined)
COCCCNC(=S)NC(=O)c1ccccc1
NS(=O)(=O)c1ccc(CCNS(=O)(=O)c2cccc3cccnc23)cc1
COc1ccccc1Oc1ccc(S(=O)(=O)Nc2cccnc2)cc1
CCOC(=O)C1(Cc2ccccc2C)CCCN(C(=O)c2ccc(COC)o2)C1 (centres undefined)
Cc1onc(-c2c(F)cccc2Cl)c1C(=O)N(C)CC(=O)Nc1cccc(F)c1
O=C1/C(=C\c2ccsc2)NC(=S)N1c1ccccc1
COc1ccc(/C=C/C(=O)c2ccc(NS(=O)(=O)c3ccc(C)cc3)cc2)cc1O
Cc1cc(-c2nnc(SCC(=O)Nc3ccc(F)cc3)n2N)n[nH]1
CN1C(=O)/C(=C/c2ccc(C(=O)NC3CCCC3)cc2)Oc2ccccc21
COc1ccc2[nH]cc(/C=C(/C#N)S(=O)(=O)c3ccccc3)c2c1
CCN1C(=O)/C(=C2/Sc3ccccc3N2CCCS(=O)(=O)O)SC1=S
O=C(NCCc1ccccn1)c1cc(C(=O)C2CCCCC2)c[nH]1
CCCOc1ccc(C2c3c(oc4cc(C)c(C)cc4c3=O)C(=O)N2CCCN2CCOCC2)cc1 (centres undefined)
CC(=O)c1ccc(S(=O)(=O)Nc2ccc(C(=O)NCC(c3ccccc3)N(C)C)cc2)cc1 (centres undefined)
OC1CCCN(c2ncnc3c2nnn3Cc2c(F)cccc2Cl)C1 (centres undefined)
COc1cccc(C(=O)N2CCCC(CCC(=O)NCc3ccc(F)c(F)c3)C2)c1 (centres undefined)
CCOc1ccc(CNC(=O)C2CCC(=O)N2C2CCCC2)cc1OC (centres undefined)
COc1ccc(NC(=O)c2sc3nc(C)nc(N4CCN(c5ccccn5)CC4)c3c2C)c(OC)c1
Cc1cccc(C(C)C)c1NC(=O)COC(=O)C1CC(=O)N(Cc2ccccc2)C1 (centres undefined)
COc1ccc(Cc2nnc(SCC(=O)Nc3ccc(C)c(Cl)c3)[nH]c2=O)cc1
CCOc1ccc(C(CC(=O)O)NC(=O)Cc2ccccc2)cc1OC (centres undefined)
Cc1ccc(S(=O)(=O)NCc2csc(C)n2)c(C)c1
O=C(CCN1C(=O)C2C3CCC(C3)C2C1=O)Nc1ccc(Cl)cc1Cl (centres undefined)
CC(CCc1ccccc1)NC(=O)COC(=O)c1ccc(F)cc1 (centres undefined)
CCCCCOc1ccc(CSC2=NCCN2)cc1[N+](=O)[O-]
COc1ccc(C(=O)N(C)CC(O)c2ccccc2)cc1OC1CCN(C(C)=O)CC1 (centres undefined)
CCn1nc(C)c(CNC(=O)C2CCC(=O)N(Cc3cccc(F)c3)C2)c1C (centres undefined)
CSCCC(NS(=O)(=O)c1ccc(C)cc1)C(=O)NCCc1c[nH]c2ccccc12 (centres undefined)
O=C(NCC1CCCO1)c1cc(-c2ccccc2)nc2ccccc12 (centres undefined)
CCS(=O)(=O)Nc1ccc(C2=NN(C(C)=O)C(c3cccs3)C2)cc1 (centres undefined)
COc1ccc(C(=O)NC(=S)Nc2ccccc2N2CCN(S(C)(=O)=O)CC2)cc1OC
Cc1cc(C)c(NC(=O)C[N+](C)(C)CC(O)COc2cccc3ccccc23)c(C)c1 (centres undefined)
CC1CC(C)CN(CC(=O)N2c3ccccc3CCc3ccccc32)C1 (centres undefined)
COc1cc(CN2CCCC(C(=O)c3ccc(SC)cc3)C2)cc(Cl)c1O (centres undefined)
CC(C)OC(=O)c1sc2nc3c(cc2c1N)C(=O)CCC3
CC1=C(C)CC2C(=O)N(c3cccc4ccccc34)C(=O)C2C1 (centres undefined)
CNC(=O)COC(=O)c1cc(-c2ccc(OC)cc2)nc2ccccc12
O=C(O)c1cccc2c1C(=O)N(C1CCCC1)C2
CC(CC(=O)Nc1ccc(F)cc1F)S(=O)(=O)c1ccc2c(c1)NC(=O)CO2 (centres undefined)
Cc1cc(C)n(Cc2cnc(N3CCOCC3)s2)n1
C=CCOc1ccc(/C=C/C(=O)OCC(=O)NCC2CCCO2)cc1 (centres undefined)
COc1ccc(C(=O)Nc2ccc(C(=O)NCC3CCCO3)cc2)c(OC)c1OC (centres undefined)
CCOC(=O)c1c(NC(=S)NC)sc2c1CCCC2
O=C(Cn1ncc(N2CCCC2)c(Br)c1=O)c1ccc(Cl)cc1
O=C(NCCc1c[nH]c2ccccc12)c1cc2ccccc2oc1=O
O=C(COc1ccc(Cl)cc1[N+](=O)[O-])N1CCCCC1
CCCn1nnnc1NC(=O)COc1ccc(Cl)cc1C
CC(C)=CCN1CCN(CCCc2ccccc2)CC1CCO (centres undefined)
CCC1CCCCN1CCCNC(=O)C1CCC(Cn2c(=O)[nH]c3ccccc3c2=O)CC1 (centres undefined)
CCS(=O)(=O)C1=NSC2=NC(=O)/C(=C\c3ccc(OS(=O)(=O)c4ccccc4)cc3)C(=N)N21
CC(C)N1C(=O)N(c2ccccc2)C(C)(O)CC1(C)C (centres undefined)
CC(NCc1nc2ccccc2n1C)C12CC3CC(CC(C3)C1)C2 (centres undefined)
COc1ccc(N2CCN(S(=O)(=O)c3ccc4c(c3)N(C(C)=O)CCO4)CC2)cc1
O=C(/C=C/c1ccc([N+](=O)[O-])o1)NNC(=O)c1ccc(F)cc1
CCCCN1C(=O)/C(=C/C=C2/C=Cc3ccccc3N2CC)SC1=S
CC1CCN(c2ccc(S(=O)(=O)Nc3cc(C(=O)O)cc(C(=O)O)c3)cc2[N+](=O)[O-])CC1
COc1ccc(NC(=O)CN(C)C(=O)c2cc(-c3ccc(C)o3)nc3ccccc23)cc1
